From ChEMBL document CHEMBL3407460, “Synthesis of novel thiazole-based 8,9-dihydro-7H-pyrimido[4,5-b][1,4]diazepines as potential antitumor and antifungal agents” (2015)
Values after ≈ are worked out from the molar mass of the structure shown.

Key:
Assay type in all cases: functional
Cryptococcus neoformans [1] = assay: Antifungal activity against Cryptococcus neoformans ATCC 32264 assessed as growth inhibition at 125 ug/ml after 48 hrs by broth microdilution method; details: ATCC 32264, 48 h
In short: (§1)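 CLSI M27-A3 broth microdilution in RPMI-1640. Compound stocks were made in DMSO (final at most 1%) and tested at final levels of 250 to 0.98. Inoculum was 1–5 × 10^3 CFU/mL, incubated 48 h at 30 °C in a moist, dark chamber. Growth and sterility control wells were included.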

Candida albicans [2] = assay: Antifungal activity against Candida albicans ATCC 10231 assessed as growth inhibition at 62.5 ug/ml after 48 hrs by broth microdilution method; details: ATCC 10231, 48 h; in short: as §1
Candida albicans [3] = assay: Antifungal activity against Candida albicans ATCC 10231 assessed as growth inhibition at 7.81 ug/ml after 48 hrs by broth microdilution method; details: ATCC 10231, 48 h; in short: as §1
Candida albicans [4] = assay: Antifungal activity against Candida albicans ATCC 10231 assessed as growth inhibition at 125 ug/ml after 48 hrs by broth microdilution method; details: ATCC 10231, 48 h; in short: as §1
Cryptococcus neoformans [5] = assay: Antifungal activity against Cryptococcus neoformans ATCC 32264 assessed as growth inhibition at 7.81 ug/ml after 48 hrs by broth microdilution method; details: ATCC 32264, 48 h; in short: as §1
Candida albicans [6] = assay: Antifungal activity against Candida albicans ATCC 10231 assessed as growth inhibition at 31.25 ug/ml after 48 hrs by broth microdilution method; details: ATCC 10231, 48 h; in short: as §1
Cryptococcus neoformans [7] = assay: Antifungal activity against Cryptococcus neoformans ATCC 32264 assessed as growth inhibition at 31.25 ug/ml after 48 hrs by broth microdilution method; details: ATCC 32264, 48 h; in short: as §1
Cryptococcus neoformans [8] = assay: Antifungal activity against Cryptococcus neoformans ATCC 32264 assessed as growth inhibition at 250 ug/ml after 48 hrs by broth microdilution method; details: ATCC 32264, 48 h; in short: as §1
Candida albicans [9] = assay: Antifungal activity against Candida albicans ATCC 10231 assessed as growth inhibition at 250 ug/ml after 48 hrs by broth microdilution method; details: ATCC 10231, 48 h; in short: as §1
Candida albicans [10] = assay: Antifungal activity against Candida albicans ATCC 10231 assessed as growth inhibition at 15.62 ug/ml after 48 hrs by broth microdilution method; details: ATCC 10231, 48 h; in short: as §1
Cryptococcus neoformans [11] = assay: Antifungal activity against Cryptococcus neoformans ATCC 32264 assessed as growth inhibition at 3.9 ug/ml after 48 hrs by broth microdilution method; details: ATCC 32264, 48 h; in short: as §1
Cryptococcus neoformans [12] = assay: Antifungal activity against Cryptococcus neoformans ATCC 32264 assessed as growth inhibition at 62.5 ug/ml after 48 hrs by broth microdilution method; details: ATCC 32264, 48 h; in short: as §1
Candida albicans [13] = assay: Antifungal activity against Candida albicans ATCC 10231 assessed as growth inhibition at 3.9 ug/ml after 48 hrs by broth microdilution method; details: ATCC 10231, 48 h; in short: as §1
Cryptococcus neoformans [14] = assay: Antifungal activity against Cryptococcus neoformans ATCC 32264 assessed as growth inhibition at 15.62 ug/ml after 48 hrs by broth microdilution method; details: ATCC 32264, 48 h; in short: as §1
Cryptococcus neoformans [15] = assay: Antifungal activity against Cryptococcus neoformans IM 00319 clinical isolate after 48 hrs by broth microdilution method; details: IM 00319, 48 h
In short: (§2)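 Clinical isolates from the Malbrán Institute were grown on Sabouraud-chloramphenicol agar for 48 h at 30 °C, kept on Sabouraud-dextrose agar and subcultured every 15 days. Endpoints MIC100, MIC80 and MIC50 were taken from % inhibition dose-response curves.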

Cryptococcus neoformans [16] = assay: Antifungal activity against Cryptococcus neoformans IM 972751 clinical isolate after 48 hrs by broth microdilution method; details: IM 972751, 48 h
In short: as §2, with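 “days. M27-A3 RPMI-1640 microdilution used 1–5 × 10^3 CFU/mL, 48 h at 30 °C, OD405 read, triplicate.” for “days.”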

Cryptococcus neoformans [17] = assay: Antifungal activity against Cryptococcus neoformans IM 983040 clinical isolate after 48 hrs by broth microdilution method; details: IM 983040, 48 h
In short: as §2, with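 “days. M27-A3 RPMI-1640 microdilution used 1–5 × 10^3 CFU/mL, 48 h at 30 °C, OD405 read, triplicate.” for “days.”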

Cryptococcus neoformans [18] = assay: Antifungal activity against Cryptococcus neoformans IM 972724 clinical isolate after 48 hrs by broth microdilution method; details: IM 972724, 48 h
In short: as §2, with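 “days. M27-A3 RPMI-1640 microdilution used 1–5 × 10^3 CFU/mL, 48 h at 30 °C, OD405 read, triplicate.” for “days.”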

Cryptococcus neoformans [19] = assay: Antifungal activity against Cryptococcus neoformans IM 042074 clinical isolate after 48 hrs by broth microdilution method; details: IM 042074, 48 h
In short: as §2, with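 “days. M27-A3 RPMI-1640 microdilution used 1–5 × 10^3 CFU/mL, 48 h at 30 °C, OD405 read, triplicate.” for “days.”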

Cryptococcus neoformans [20] = assay: Antifungal activity against Cryptococcus neoformans ATCC 32264 after 48 hrs by broth microdilution method; details: ATCC 32264, 48 h
Cryptococcus neoformans [21] = assay: Antifungal activity against Cryptococcus neoformans IM 031631 clinical isolate after 48 hrs by broth microdilution method; details: IM 031631, 48 h
In short: as §2, with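 “days. M27-A3 RPMI-1640 microdilution used 1–5 × 10^3 CFU/mL, 48 h at 30 °C, OD405 read, triplicate.” for “days.”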

Cryptococcus neoformans [22] = assay: Antifungal activity against Cryptococcus neoformans IM 983036 clinical isolate after 48 hrs by broth microdilution method; details: IM 983036, 48 h
In short: as §2, with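 “days. M27-A3 RPMI-1640 microdilution used 1–5 × 10^3 CFU/mL, 48 h at 30 °C, OD405 read, triplicate.” for “days.”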

Cryptococcus neoformans [23] = assay: Antifungal activity against Cryptococcus neoformans IM 031706 clinical isolate after 48 hrs by broth microdilution method; details: IM 031706, 48 h; in short: as §2
Cryptococcus neoformans [24] = assay: Antifungal activity against Cryptococcus neoformans IM 052470 clinical isolate after 48 hrs by broth microdilution method; details: IM 052470, 48 h; in short: as §2
Cryptococcus neoformans [25] = assay: Antifungal activity against Cryptococcus neoformans IM 961951 clinical isolate after 48 hrs by broth microdilution method; details: IM 961951, 48 h
In short: as §2, with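 “days. M27-A3 RPMI-1640 microdilution used 1–5 × 10^3 CFU/mL, 48 h at 30 °C, OD405 read, triplicate.” for “days.”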

Nc1nc(N)c2c(n1)NC(c1sc(Cl)nc1Cl)CC(c1ccc3c(c1)OCO3)=N2 (configuration not stated)
inhibition at 125 µg/mL (Cryptococcus neoformans [1]): 36.9%
inhibition at 62.5 µg/mL (Candida albicans [2]): 41.6%
inhibition at 7.81 µg/mL (Candida albicans [3]): 0%
inhibition at 125 µg/mL (Candida albicans [4]): 48.1%
inhibition at 7.81 µg/mL (Cryptococcus neoformans [5]): 3.92%
inhibition at 31.25 µg/mL (Candida albicans [6]): 24.3%
inhibition at 31.25 µg/mL (Cryptococcus neoformans [7]): 7.07%
inhibition at 250 µg/mL (Cryptococcus neoformans [8]): 58.5%
inhibition at 250 µg/mL (Candida albicans [9]): 56.8%
inhibition at 15.62 µg/mL (Candida albicans [10]): 0%
inhibition at 3.9 µg/mL (Cryptococcus neoformans [11]): 0%
inhibition at 62.5 µg/mL (Cryptococcus neoformans [12]): 19.5%
inhibition at 3.9 µg/mL (Candida albicans [13]): 0%
inhibition at 15.62 µg/mL (Cryptococcus neoformans [14]): 5.35%

Nc1nc(N)c2c(n1)NC(c1sc(Cl)nc1Cl)CC(c1ccccc1)=N2 (configuration not stated)
MFC (Cryptococcus neoformans [15]): 62.5 µg/mL (≈ 154 µM)
MIC50 (Cryptococcus neoformans [15]): 31.2 µg/mL (≈ 76.8 µM)
MIC80 (Cryptococcus neoformans [15]): 31.2 µg/mL (≈ 76.8 µM)
MIC (Cryptococcus neoformans [15]; read-out: MIC100): 62.5 µg/mL (≈ 154 µM)
MFC (Cryptococcus neoformans [16]): 62.5 µg/mL (≈ 154 µM)
MIC50 (Cryptococcus neoformans [16]): 31.2 µg/mL (≈ 76.8 µM)
MIC80 (Cryptococcus neoformans [16]): 31.2 µg/mL (≈ 76.8 µM)
MIC (Cryptococcus neoformans [16]; read-out: MIC100): 62.5 µg/mL (≈ 154 µM)
inhibition at 125 µg/mL (Cryptococcus neoformans [1]): 74.3%
inhibition at 62.5 µg/mL (Candida albicans [2]): 100%
inhibition at 7.81 µg/mL (Candida albicans [3]): 21.5%
MFC (Cryptococcus neoformans [17]): 62.5 µg/mL (≈ 154 µM)
MIC50 (Cryptococcus neoformans [17]): 7.8 µg/mL (≈ 19.2 µM)
MIC80 (Cryptococcus neoformans [17]): 31.2 µg/mL (≈ 76.8 µM)
MIC (Cryptococcus neoformans [17]; read-out: MIC100): 31.2 µg/mL (≈ 76.8 µM)
inhibition at 125 µg/mL (Candida albicans [4]): 100%
MFC (Cryptococcus neoformans [18]): 31.2 µg/mL (≈ 76.8 µM)
MIC50 (Cryptococcus neoformans [18]): 15.6 µg/mL (≈ 38.4 µM)
MIC80 (Cryptococcus neoformans [18]): 31.2 µg/mL (≈ 76.8 µM)
MIC (Cryptococcus neoformans [18]; read-out: MIC100): 31.2 µg/mL (≈ 76.8 µM)
MFC (Cryptococcus neoformans [19]): 62.5 µg/mL (≈ 154 µM)
MIC50 (Cryptococcus neoformans [19]): 15.6 µg/mL (≈ 38.4 µM)
MIC80 (Cryptococcus neoformans [19]): 31.2 µg/mL (≈ 76.8 µM)
MIC (Cryptococcus neoformans [19]; read-out: MIC100): 31.2 µg/mL (≈ 76.8 µM)
inhibition at 7.81 µg/mL (Cryptococcus neoformans [5]): 0%
inhibition at 31.25 µg/mL (Candida albicans [6]): 100%
MFC (Cryptococcus neoformans [20]): 31.2 µg/mL (≈ 76.8 µM)
MIC50 (Cryptococcus neoformans [20]): 15.6 µg/mL (≈ 38.4 µM)
MIC80 (Cryptococcus neoformans [20]): 31.2 µg/mL (≈ 76.8 µM)
MIC (Cryptococcus neoformans [20]; read-out: MIC100): 31.2 µg/mL (≈ 76.8 µM)
inhibition at 31.25 µg/mL (Cryptococcus neoformans [7]): 7%
inhibition at 250 µg/mL (Cryptococcus neoformans [8]): 100%
inhibition at 250 µg/mL (Candida albicans [9]): 100%
MFC (Cryptococcus neoformans [21]): 62.5 µg/mL (≈ 154 µM)
MIC50 (Cryptococcus neoformans [21]): 31.2 µg/mL (≈ 76.8 µM)
MIC80 (Cryptococcus neoformans [21]): 31.2 µg/mL (≈ 76.8 µM)
MIC (Cryptococcus neoformans [21]; read-out: MIC100): 62.5 µg/mL (≈ 154 µM)
inhibition at 15.62 µg/mL (Candida albicans [10]): 62%
MFC (Cryptococcus neoformans [22]): 31.2 µg/mL (≈ 76.8 µM)
MIC50 (Cryptococcus neoformans [22]): 15.6 µg/mL (≈ 38.4 µM)
MIC80 (Cryptococcus neoformans [22]): 31.2 µg/mL (≈ 76.8 µM)
MIC (Cryptococcus neoformans [22]; read-out: MIC100): 31.2 µg/mL (≈ 76.8 µM)
inhibition at 3.9 µg/mL (Cryptococcus neoformans [11]): 0%
inhibition at 62.5 µg/mL (Cryptococcus neoformans [12]): 21.8%
inhibition at 3.9 µg/mL (Candida albicans [13]): 4.92%
MFC (Cryptococcus neoformans [23]): 62.5 µg/mL (≈ 154 µM)
MIC50 (Cryptococcus neoformans [23]): 31.2 µg/mL (≈ 76.8 µM)
MIC80 (Cryptococcus neoformans [23]): 31.2 µg/mL (≈ 76.8 µM)
MIC (Cryptococcus neoformans [23]; read-out: MIC100): 62.5 µg/mL (≈ 154 µM)
MFC (Cryptococcus neoformans [24]): 62.5 µg/mL (≈ 154 µM)
MIC50 (Cryptococcus neoformans [24]): 7.8 µg/mL (≈ 19.2 µM)
MIC80 (Cryptococcus neoformans [24]): 31.2 µg/mL (≈ 76.8 µM)
MIC (Cryptococcus neoformans [24]; read-out: MIC100): 62.5 µg/mL (≈ 154 µM)
inhibition at 15.62 µg/mL (Cryptococcus neoformans [14]): 2.53%
MFC (Cryptococcus neoformans [25]): 31.2 µg/mL (≈ 76.8 µM)
MIC50 (Cryptococcus neoformans [25]): 15.6 µg/mL (≈ 38.4 µM)
MIC80 (Cryptococcus neoformans [25]): 31.2 µg/mL (≈ 76.8 µM)
MIC (Cryptococcus neoformans [25]; read-out: MIC100): 31.2 µg/mL (≈ 76.8 µM)
